This note sets out measurements from ChEMBL document CHEMBL1131140, “Synthesis and antimalarial activities of fluoroalkyl derivatives of dihydroartemisinin” (J Med Chem, 1998).

The experiment deals with Plasmodium falciparum. Put plainly: In vitro antimalarial activity for Plasmodium falciparum W-2. The experiment is classed as functional, organism-based. In short, it runs like this:
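P. falciparum W-2 cultured in A+ human erythrocytes, RPMI with 10% A+ human serum, 25 mM HEPES, 25 mM NaHCO3, 37 °C, 10% O2/6% CO2/84% N2. Assay at 0.5% parasitemia, 1.5% hematocrit; 2-fold dilutions (methanol stocks), final 1.6–200 nM in triplicate; [3H]hypoxanthine uptake over 42 h; IC50 by nonlinear regression of log dose–response; mean of ≥3 experiments.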

pIC50: −log10 of the molar value.

For orientation: pIC50 means −log10 of the IC50, conventionally taken in molar units. Higher therefore signals a small IC50. Turning to `COC1O[C@@H]2OC3(C)CC[C@H]4[C@H](C)CC[C@@H]([C@H]1C)[C@@]24OO3` (single isomer, unassigned), the negative logarithm of the IC50 (pIC50) is 8.12.
The result for `C[C@@H]1CC[C@H]2[C@@H](C)C(OCC(F)(F)C(F)(F)F)O[C@@H]3OC4(C)CC[C@@H]1[C@]32OO4` (single isomer, unassigned) reads 7.57; that for `C[C@@H]1CC[C@H]2[C@@H](C)C(OC(c3ccccc3)C(F)(F)F)O[C@@H]3OC4(C)CC[C@@H]1[C@]32OO4` (single isomer, unassigned), 7.18.
The result for `C[C@H]1C(OCC(F)(F)F)O[C@@H]2OC3(C)CC[C@H]4[C@H](C)CCC1[C@@]24OO3` (single isomer, unassigned) reads 7.51; that for `CCOC(=O)C(OC1O[C@@H]2OC3(C)CC[C@H]4[C@H](C)CC[C@@H]([C@H]1C)[C@@]24OO3)C(F)(F)F` (single isomer, unassigned), 7.21; that for `C[C@@H]1CC[C@H]2[C@@H](C)[C@](O)(C(F)(F)F)O[C@@H]3OC4(C)CC[C@@H]1[C@]32OO4` (single isomer, unassigned), 8.59.
The result for `C[C@@H]1CC[C@H]2[C@@H](C)C(OC(c3ccccc3)(C(F)(F)F)C(F)(F)F)O[C@@H]3OC4(C)CC[C@@H]1[C@]32OO4` (single isomer, unassigned) reads 7.42; that for `C[C@@H]1CC[C@H]2[C@@H](C)C(OC(C(F)(F)F)C(F)(F)F)O[C@@H]3OC4(C)CC[C@@H]1[C@]32OO4` (single isomer, unassigned), 7.47.
As for `C[C@@H]1CC[C@H]2[C@@H](C)C(OCC(F)(F)C(F)(F)C(F)(F)F)O[C@@H]3OC4(C)CC[C@@H]1[C@]32OO4` (single isomer, unassigned), the pIC50 is 7.44.
`C[C@@H]1CC[C@H]2[C@@H](C)C(OCC(F)(F)C(F)C(F)(F)F)O[C@@H]3OC4(C)CC[C@@H]1[C@]32OO4` (single isomer, unassigned): the pIC50 was 7.47.
The result for `CO[C@H]1O[C@@H]2O[C@@]3(C)CC[C@H]4[C@H](C)CC[C@@H]([C@H]1C)[C@@]24OO3` [ARTEMETHER] reads 8.27; that for `CC(OC1O[C@@H]2OC3(C)CC[C@H]4[C@H](C)CC[C@@H]([C@H]1C)[C@@]24OO3)C(F)(F)F` (single isomer, unassigned), 7.46.
